# Assay results as given in ChEMBL document CHEMBL1127070, “Synthesis and binding properties of MK-801 isothiocyanates; (+)-3-isothiocyanato-5-methyl-10,11-dihydro-5H-dibenzo[a,d]cyclohepten- 5,10-imine hydrochloride: a new, potent and selective electrophilic affinity ligand for the NMDA receptor-coupled phencyclidine binding site” (J Med Chem, 1993).
# pKi: −log10 of the molar value.
# Columns and labels:
# Glutamate NMDA receptor [1] = assay: Tested for the inhibition of [3H]dizocilpine binding to N-methyl-D-aspartate (NMDA) receptor-coupled phencyclidine binding site; format: protein-complex assay
# Method in brief: (§1)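 Rat brain membranes (Sprague–Dawley, whole brain minus cerebellum) in 5 mM Tris-HCl pH 7.4, washed by repeated 20000g spins. Incubation with 2 nM (+)-[3H]-3, 10 μM glutamate and 10 μM glycine for 90 min at 5 °C. Nonspecific binding defined with 10 μM (+)-3. Filtration, then scintillation counting.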
# [2] = molecular target: T1, Glutamate NMDA receptor (Rattus norvegicus) (UniProt P35439+Q00959+Q00960+Q00961+Q62645+Q8VHN2+Q9R1M7); assay: Tested for the % inactivation of [3H]dizocilpine binding to NMDA receptor at 10 uM); format: protein-complex assay
# Method in brief: (§2)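 Thawed rat brain homogenates pretreated with isothiocyanate for 30 min at 5 °C. Washed three times with buffer containing 100 μM glutamate, 30 μM glycine and 300 μM MgCl2, which removes reversible ligand. Binding of 2 nM (+)-[3H]-3 then measured as in the reversible assay. % inactivation is versus similarly washed untreated controls. Triplicates, mean ± SEM of ≥2 experiments.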
# Mu-type opioid receptor = Mu-type opioid receptor (Rattus norvegicus, UniProt P33535); assay: Tested for in vitro inhibition of the displacement of [3H]FOXY from mu opioid receptor
# Mu-type opioid receptor, sequence (P33535 whole entry): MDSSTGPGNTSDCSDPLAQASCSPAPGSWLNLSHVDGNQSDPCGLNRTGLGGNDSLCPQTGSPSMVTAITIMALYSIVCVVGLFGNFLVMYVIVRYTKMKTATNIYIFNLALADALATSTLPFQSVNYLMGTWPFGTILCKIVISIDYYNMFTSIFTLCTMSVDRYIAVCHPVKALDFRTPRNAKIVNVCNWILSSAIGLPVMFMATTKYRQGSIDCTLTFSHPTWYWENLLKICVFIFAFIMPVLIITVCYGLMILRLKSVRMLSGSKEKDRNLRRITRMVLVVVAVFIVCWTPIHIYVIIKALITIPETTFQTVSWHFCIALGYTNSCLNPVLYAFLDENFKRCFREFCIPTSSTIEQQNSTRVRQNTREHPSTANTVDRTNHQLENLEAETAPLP
# Method in brief: (§3)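 Reversible and wash-resistant displacement assays used published protocols, with extra washes added to remove unreacted compound. Final radioligand levels were [3H]flunitrazepam 1 nM, (+)-[3H]pentazocine 3 nM, [3H]FOXY 2 nM, [3H]QNB 0.5 nM and [3H]mazindol 5 nM. Test compound went up to 100 μM. Runs were in triplicate, with at least two experiments. Ki came from Cheng-Prusoff.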
# [3] = molecular target: Sodium-dependent dopamine transporter (Rattus norvegicus) (UniProt P23977); assay: Tested for in vitro inhibition of the displacement of [3H]mazindol from dopamine transporter
# Sodium-dependent dopamine transporter (Rattus norvegicus), sequence (P23977 whole entry, looked up): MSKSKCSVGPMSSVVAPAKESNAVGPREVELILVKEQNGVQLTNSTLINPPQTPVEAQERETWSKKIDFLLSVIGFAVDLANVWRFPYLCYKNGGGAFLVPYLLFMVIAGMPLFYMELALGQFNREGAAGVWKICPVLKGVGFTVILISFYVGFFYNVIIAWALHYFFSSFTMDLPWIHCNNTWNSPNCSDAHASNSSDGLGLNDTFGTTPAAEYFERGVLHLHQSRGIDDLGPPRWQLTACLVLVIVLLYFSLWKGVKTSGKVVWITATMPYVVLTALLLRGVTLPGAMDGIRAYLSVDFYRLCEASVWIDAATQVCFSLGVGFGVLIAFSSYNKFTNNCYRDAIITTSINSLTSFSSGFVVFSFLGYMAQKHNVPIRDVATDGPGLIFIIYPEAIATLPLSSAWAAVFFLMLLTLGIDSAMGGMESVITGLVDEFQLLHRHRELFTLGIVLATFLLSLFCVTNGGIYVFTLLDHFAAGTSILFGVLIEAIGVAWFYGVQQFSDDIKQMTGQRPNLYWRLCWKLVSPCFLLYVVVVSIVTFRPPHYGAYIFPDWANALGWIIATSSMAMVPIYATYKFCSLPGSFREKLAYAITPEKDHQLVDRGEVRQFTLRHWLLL
# [4] = molecular target: Muscarinic acetylcholine receptor; assay: Tested for in vitro inhibition of the displacement of [3H]quinuclidinyl benzilate muscarinic receptor; format: protein assay
# [5] = molecular target: Sigma non-opioid intracellular receptor 1 (Rattus norvegicus, UniProt Q9R0C9); assay: Tested for in vitro inhibition of the displacement of (+)-[3H]pentazocine from sigma opioid receptor; method in brief: as §3
# Sigma non-opioid intracellular receptor 1, sequence (Q9R0C9 whole entry): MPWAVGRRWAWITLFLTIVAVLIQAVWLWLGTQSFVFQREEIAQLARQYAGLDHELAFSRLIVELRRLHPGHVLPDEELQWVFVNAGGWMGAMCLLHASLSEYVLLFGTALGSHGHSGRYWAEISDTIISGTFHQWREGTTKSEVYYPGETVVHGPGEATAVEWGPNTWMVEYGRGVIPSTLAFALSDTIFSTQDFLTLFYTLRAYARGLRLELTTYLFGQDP
# Glutamate NMDA receptor [6] = assay: Tested for in vitro inhibition of the displacement of [3H]1-[1-(2-thieny])cyclohexyl] peridine from NMDA receptor; format: protein-complex assay
# Glutamate NMDA receptor [7] = assay: Tested for in vitro inhibition of the displacement of (+)-[3H]dizocilpine from NMDA receptor; format: protein-complex assay; method in brief: as §1
# [8] = molecular target: GABA-A receptor; anion channel; assay: In vitro inhibition of [3H]flunitrazepam displacement from GABA-A receptor; format: protein-complex assay, Rattus norvegicus; method in brief: as §3
# [9] = molecular target: T1, Glutamate NMDA receptor (Rattus norvegicus); assay: Tested for % inactivation of the displacement of [3H]1-[1-(2-thieny])cyclohexyl] peridine from NMDA receptor by 100 nM; format: protein-complex assay
# [10] = molecular target: T1, Glutamate NMDA receptor (Rattus norvegicus); assay: Tested for % inactivation of the displacement of (+)-[3H]dizocilpine from NMDA receptor by 100 nM; format: protein-complex assay; method in brief: as §2
# [11] = molecular target: Muscarinic acetylcholine receptor; assay: Tested for in vitro inhibition of the displacement of [3H]QNB from CNS receptor; format: protein assay; method in brief: as §3
compound,measurement,setting,value
CC[C@]1(c2cccc(N=C=S)c2)OC[C@H]([C@@H]2CCCCN2)O1,pKi,Glutamate NMDA receptor [1],7.03
same,Activity,[2],55%
C[C@]12N[C@H](Cc3cc(N=C=S)ccc31)c1ccccc12,pKi,Glutamate NMDA receptor [1],6.07
S=C=Nc1cccc(C2(N3CCCCC3)CCCCC2)c1,pKi,Glutamate NMDA receptor [1],6.27
C[C@]12N[C@H](Cc3ccc(N=C=S)cc31)c1ccccc12 (stereo in doubt; (+)-8a) [listing 1 of 2 here],pKi,Mu-type opioid receptor,< 4.00
same,pKi,[3],5.16
same,Ki,[4],> 100 µM
same,pKi,[5],5.32
same,pKi,Glutamate NMDA receptor [6],6.88
same,pKi,Glutamate NMDA receptor [7],7.43
same,pKi,Glutamate NMDA receptor [1],7.43
same,pKi,[8],< 4.00
C[C@]12N[C@H](Cc3ccc(N=C=S)cc31)c1ccccc12 (stereo in doubt; (+)-8a) [listing 2 of 2 here],Activity,[9],50%
same,Activity,[2],56%
same,Activity,[10],53%
C[C@]12N[C@H](Cc3ccc(N=C=S)cc31)c1ccccc12 (stereo in doubt; (-)-8a),pKi,Glutamate NMDA receptor [1],6.08
C[C@]12N[C@H](Cc3ccccc31)c1ccccc12 [DIZOCILPINE],pKi,Mu-type opioid receptor,< 4.00
same,pKi,[3],4.39
same,pKi,[8],< 4.00
same,Ki,[11],> 100 µM
